In ChEMBL document CHEMBL4041498, “Antibacterial and Cytotoxic Actinomycins Y6-Y9 and Zp from Streptomyces sp. Strain Gö-GS12” (J Nat Prod, 2016):
Converted amounts (≈) assume the structure as drawn. Numbered stars: 1 amine (or outer) side, 2 acyl side, 3 side chain; on linkers, the order of the positions; unused ones are H or OH. Bridge positions count the residues as written; N and C are the ends. Square brackets hold non-standard residues; d marks the D form. Peptide text beside a SMILES is read from it. I, II: the chains in the order shown. Actinocin(1to9) = Cc1c2oc3c(C)ccc(C(=O)[*:2])c3nc-2c(C(=O)[*:1])c(N)c1=O; Actinocin(9to1) = Cc1c2oc3c(C)ccc(C(=O)[*:1])c3nc-2c(C(=O)[*:2])c(N)c1=O; Pro(3S-OH,5S-Me) = C[C@H]1C[C@H](O)[C@@H](C(=O)O)N1; X2 = O=C([C@@H](N[*:1])[C@@H](CCl)O[*:3])[*:2]; X1 = O=C([C@@H](N[*:1])[C@@H](CO)O[*:3])[*:2]; Pro(5S-Me) = C[C@H]1CC[C@@H](C(=O)O)N1; Pro(4-oxo) = O=C1CN[C@H](C(=O)O)C1; NMeV = CN[C@H](C(=O)O)C(C)C; NMeA = CN[C@@H](C)C(=O)O; Sar = CNCC(=O)O

Assays:
Staphylococcus aureus = assay: Antibacterial activity against Staphylococcus aureus ATCC 6538 after incubated for 16 to 48 hrs at 28 to 37 degC by spectrofluorometric method; assay type: functional
Summary of the method: (§1)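 Overnight cultures (16 h, 37 °C, 250 rpm) were grown in tryptic soy broth (S. aureus, M. luteus), LB (B. subtilis, E. coli), nutrient broth (S. enterica), Middlebrook 7H9 + OADC (M. aurum) or YAPD (S. cerevisiae). They were diluted to OD600 ~0.1 and exposed to serial dilutions from a final maximum of ~10 μg/mL, then shaken at 160 rpm. OD600 was normalized to DMSO control, and MIC was taken as the lowest concentration inhibiting growth.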

Micrococcus luteus = assay: Antibacterial activity against Micrococcus luteus ATCC 15307 after incubated for 16 to 48 hrs at 28 to 37 degC by spectrofluorometric method; assay type: functional; summary of the method: as §1
Bacillus spizizenii = assay: Antibacterial activity against Bacillus subtilis ATCC 6633 after incubated for 16 to 48 hrs at 28 to 37 degC by spectrofluorometric method; assay type: functional; summary of the method: as §1
Mycolicibacterium aurum = assay: Antibacterial activity against Mycobacterium aurum ATCC 23366 after incubated for 16 to 48 hrs at 28 to 37 degC […]; assay type: functional
[1] = Antibacterial activity against Salmonella enterica ATCC 10708 after incubated for 16 to 48 hrs at 28 to 37 degC by spectrofluorometric method; assay type: functional; summary of the method: as §1
Escherichia coli = assay: Antibacterial activity against Escherichia coli ATCC 12435 after incubated for 16 to 48 hrs at 28 to 37 degC by spectrofluorometric method; assay type: functional; summary of the method: as §1
Saccharomyces cerevisiae = assay: Antifungal activity against Saccharomyces cerevisiae ATCC 204508 after incubated for 16 to 48 hrs at 28 to 37 degC by spectrofluorometric method; assay type: functional
PC-3 = assay: Cytotoxicity against human PC3 cells assessed as reduction in cell viability after 48 hrs by alamar blue assay; assay type: functional, cell-based; conditions: PC-3, 48 h
Summary of the method: (§2)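 A549 cells were grown in DMEM/F-12 Kaighn's and PC3 cells in MEM/EBSS, both with 10% heat-inactivated FBS, penicillin/streptomycin and 2 mM L-glutamine. Cells were seeded at 5 × 10^3 per well, attached 24 h at 37 °C in 5% CO2, then exposed for 2 days. Values are % of untreated control from three independent experiments.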

A549 = assay: Cytotoxicity against human A549 cells assessed as reduction in cell viability after 48 hrs by alamar blue assay; assay type: functional, cell-based; conditions: A549, 48 h; summary of the method: as §2

SMILES | MIC (Staphylococcus aureus) [µg/mL] | MIC (Micrococcus luteus) [µg/mL] | MIC (Bacillus spizizenii) [µg/mL] | MIC (Mycolicibacterium aurum) [µg/mL] | MIC [1] [µg/mL] | MIC (Escherichia coli) [µg/mL] | MIC (Saccharomyces cerevisiae) [µg/mL] | EC50 (PC-3) [nM] | EC50 (A549) [nM]
Cc1c2oc3c(C)ccc(C(=O)N[C@@H]4C(=O)N[C@H](C(C)C)C(=O)N5[C@H](C(=O)N(C)CC(=O)N(C)[C@@H](C(C)C)C(=O)O[C@@H]4C)[C@@H](O)C[C@@H]5C)c3nc-2c(C(=O)OC[C@H](O)[C@@H]2NC(=O)[C@H](C)N(C)C(=O)CN(C)C(=O)[C@@H]3CC(=O)CN3C(=O)[C@@H](C(C)C)NC2=O)c(N)c1=O | > 9.33 | 4.67 (≈ 3.63 µM) | > 9.33 | > 9.33 | > 9.33 | > 9.33 | > 9.33 | – | –
Cc1c2oc3c(C)ccc(C(=O)N[C@@H]4C(=O)N[C@H](C(C)C)C(=O)N5[C@H](C(=O)N(C)CC(=O)N(C)[C@@H](C(C)C)C(=O)O[C@@H]4C)[C@@H](O)C[C@@H]5C)c3nc-2c2c(c1=O)N[C@H]([C@@H]1NC(=O)[C@H](C)N(C)C(=O)CN(C)C(=O)[C@@H]3CC(=O)CN3C(=O)[C@@H](C(C)C)NC1=O)COC2=O | 2.37 (≈ 1.87 µM) | 0.59 (≈ 0.465 µM) | 0.59 (≈ 0.465 µM) | 0.95 (≈ 0.748 µM) | > 9.46 | > 9.46 | 9.46 (≈ 7.45 µM) | 76.7 | 71.5
Cc1c2oc3c(C)ccc(C(=O)N[C@@H]4C(=O)N[C@H](C(C)C)C(=O)N5[C@H](C(=O)N(C)CC(=O)N(C)[C@@H](C(C)C)C(=O)O[C@@H]4C)[C@@H](O)C[C@@H]5C)c3nc-2c(C(=O)OC[C@H](O)[C@@H]2NC(=O)[C@H](C)N(C)C(=O)CN(C)C(=O)[C@@H]3C[C@@H](O)CN3C(=O)[C@@H](C(C)C)NC2=O)c(N)c1=O | > 9.32 | 4.66 (≈ 3.61 µM) | > 9.32 | > 9.32 | > 9.32 | > 9.32 | > 9.32 | – | –
Cc1c2oc3c(C)ccc(C(=O)N[C@@H]4C(=O)N[C@H](C(C)C)C(=O)N5[C@H](C(=O)N(C)CC(=O)N(C)[C@@H](C(C)C)C(=O)O[C@@H]4C)[C@@H](O)C[C@@H]5C)c3nc-2c(C(=O)N[C@@H]2C(=O)N[C@H](C(C)C)C(=O)N3CC(=O)C[C@H]3C(=O)N(C)CC(=O)N(C)[C@@H](C)C(=O)O[C@@H]2C)c(N)c1=O (I: T[dV][Pro(4-oxo)][Sar][NMeA] / II: T[dV][Pro(3S-OH,5S-Me)][Sar][NMeV]; ester I:1-I:C, II:1-II:C; linker I:N-II:N via Actinocin(1to9)) | – | – | – | – | > 9.45 | – | – | – | –
Cc1c2oc3c(C)ccc(C(=O)N[C@@H]4C(=O)N[C@H](C(C)C)C(=O)N5[C@@H](C)CC[C@H]5C(=O)N(C)CC(=O)N(C)[C@@H](C(C)C)C(=O)O[C@@H]4C)c3nc-2c(C(=O)N[C@@H]2C(=O)N[C@H](C(C)C)C(=O)N3CC(=O)C[C@H]3C(=O)N(C)CC(=O)N(C)[C@@H](C)C(=O)O[C@@H]2C)c(N)c1=O (I: T[dV][Pro(4-oxo)][Sar][NMeA] / II: T[dV][Pro(5S-Me)][Sar][NMeV]; ester I:1-I:C, II:1-II:C; linker I:N-II:N via Actinocin(1to9)) | – | 0.003 (≈ 0.00239 µM) | – | – | > 9.57 | – | – | – | –
Cc1c2oc3c(C)ccc(C(=O)N[C@@H]4C(=O)N[C@H](C(C)C)C(=O)N5[C@@H](C)CC[C@H]5C(=O)N(C)CC(=O)N(C)[C@@H](C(C)C)C(=O)O[C@@H]4C)c3nc-2c(C(=O)N[C@@H]2C(=O)N[C@H](C(C)C)C(=O)N3[C@@H](C)CC[C@H]3C(=O)N(C)CC(=O)N(C)[C@@H](C(C)C)C(=O)O[C@@H]2C)c(N)c1=O (I: T[dV][Pro(5S-Me)][Sar][NMeV] / II: T[dV][Pro(5S-Me)][Sar][NMeV]; ester I:1-I:C, II:1-II:C; linker I:N-II:N via Actinocin(9to1)) | – | – | 0.006 (≈ 0.00467 µM) | – | > 9.36 | – | – | – | –
Cc1c2oc3c(C)ccc(C(=O)N[C@@H]4C(=O)N[C@H](C(C)C)C(=O)N5[C@H](C(=O)N(C)CC(=O)N(C)[C@@H](C(C)C)C(=O)O[C@@H]4C)[C@@H](O)C[C@@H]5C)c3nc-2c(C(=O)N[C@@H]2C(=O)N[C@H](C(C)C)C(=O)N3CC(=O)C[C@H]3C(=O)N(C)CC(=O)N(C)[C@@H](C)C(=O)O[C@@H]2CO)c(N)c1=O (I: [X1][dV][Pro(4-oxo)][Sar][NMeA] / II: T[dV][Pro(3S-OH,5S-Me)][Sar][NMeV]; ester I:1-I:C, II:1-II:C; linker I:N-II:N via Actinocin(1to9)) | – | 0.12 (≈ 0.0932 µM) | – | – | > 9.33 | – | – | – | –
Cc1c2oc3c(C)ccc(C(=O)N[C@@H]4C(=O)N[C@H](C(C)C)C(=O)N5[C@H](C(=O)N(C)CC(=O)N(C)[C@@H](C(C)C)C(=O)O[C@@H]4C)[C@@H](O)C[C@@H]5C)c3nc-2c(C(=O)N[C@@H]2C(=O)N[C@H](C(C)C)C(=O)N3CC(=O)C[C@H]3C(=O)N(C)CC(=O)N(C)[C@@H](C)C(=O)O[C@@H]2CCl)c(N)c1=O (I: [X2][dV][Pro(4-oxo)][Sar][NMeA] / II: T[dV][Pro(3S-OH,5S-Me)][Sar][NMeV]; ester I:1-I:C, II:1-II:C; linker I:N-II:N via Actinocin(1to9)) | – | – | – | – | > 9.2 | – | – | – | –
Cc1c2oc3c(C)ccc(C(=O)N[C@@H]4C(=O)N[C@H](C(C)C)C(=O)N5CCC[C@H]5C(=O)N(C)CC(=O)N(C)[C@@H](C(C)C)C(=O)O[C@@H]4C)c3nc-2c(C(=O)N[C@@H]2C(=O)N[C@H](C(C)C)C(=O)N3CCC[C@H]3C(=O)N(C)CC(=O)N(C)[C@@H](C(C)C)C(=O)O[C@@H]2C)c(N)c1=O [DACTINOMYCIN] (I: T[dV]P[Sar][NMeV] / II: T[dV]P[Sar][NMeV]; ester I:1-I:C, II:1-II:C; linker I:N-II:N via Actinocin(1to9)) | 0.006 (≈ 0.00478 µM) | 0.003 (≈ 0.00239 µM) | 0.002 (≈ 0.00159 µM) | 0.6 (≈ 0.478 µM) | 9.57 (≈ 7.62 µM) | – | 4.79 (≈ 3.82 µM) | – | –
